From ChEMBL document CHEMBL3351710, “Synthesis of novel thiadiazolotriazin-4-ones and study of their mosquito-larvicidal and antibacterial properties” (Eur J Med Chem, 2014)
≈ marks a conversion by molar mass, not a printed value.

How the values were obtained:
Escherichia coli [1] = test: Antibacterial activity against Escherichia coli MTCC-725 assessed as zone of inhibition at 1 ug/ml; assay type: functional; details: read-out: DIZ
Summary of the method: (§1)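 Disc diffusion on Nutrient Agar. Strains were first grown on NA for 24 h at 37 °C, then spread as a lawn. Compounds were dissolved in DMSO. Sterile 6 mm discs were saturated with test solution, dried under laminar flow and placed on the inoculated plates. Plates were incubated at 37 °C for 18–24 h, and clear-zone diameters were measured.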

Anopheles stephensi [2] = test: Larvicidal activity against Anopheles stephensi late III or early IV instar larvae assessed as mortality after 24 hrs relative to untreated control; assay type: functional
Summary of the method: (§2)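 25 late III/early IV instar larvae in 250 mL water per beaker, exposed to a range of concentrations; a negative control ran with each set and malathion served as reference insecticide. Mortality was scored after 24 h in triplicate per sample. LC50 with 95% confidence limits was derived by Abbott's formula and log probit analysis.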

Anopheles stephensi [3] = test: Larvicidal activity against Anopheles stephensi late III or early IV instar larvae assessed as mortality after 24 hrs; assay type: functional; details: for LC50: Anopheles stephensi, iv, 24 h; summary of the method: as §2
Aeromonas hydrophila [4] = test: Antibacterial activity against Aeromonas hydrophila MTCC-1739 assessed as zone of inhibition at 1 ug/ml; assay type: functional; details: read-out: DIZ; summary of the method: as §1
Staphylococcus aureus [5] = test: Antibacterial activity against Staphylococcus aureus MTCC-7443 assessed as zone of inhibition at 1 ug/ml; assay type: functional; details: read-out: DIZ; summary of the method: as §1
Mus musculus = test: Toxicity in po dosed Swiss albino mouse after 72 hrs; assay type: organism-based; details: in vivo
Bacillus subtilis [6] = test: Antibacterial activity against Bacillus subtilis MTCC-441 assessed as zone of inhibition at 1 ug/ml; assay type: functional; details: read-out: DIZ; summary of the method: as §1
Staphylococcus aureus [7] = test: Antibacterial activity against Staphylococcus aureus MTCC-7443 assessed as zone of inhibition at 10 ug/disc; assay type: functional; details: read-out: DIZ; summary of the method: as §1
Aeromonas hydrophila [8] = test: Antibacterial activity against Aeromonas hydrophila MTCC-1739 assessed as zone of inhibition at 10 ug/disc; assay type: functional; details: read-out: DIZ; summary of the method: as §1
Bacillus subtilis [9] = test: Antibacterial activity against Bacillus subtilis MTCC-441 assessed as zone of inhibition at 10 ug/disc; assay type: functional; details: read-out: DIZ; summary of the method: as §1
Escherichia coli [10] = test: Antibacterial activity against Escherichia coli MTCC-725 assessed as zone of inhibition at 10 ug/disc; assay type: functional; details: read-out: DIZ; summary of the method: as §1

## Cc1cc(Cl)ccc1OCc1nn2c(=O)c(C(C)(C)C)nnc2s1
Escherichia coli [1]
  zone of inhibition at 1 µg/mL: 18.9 mm
Anopheles stephensi [2]
  Ratio: 0.17
Anopheles stephensi [3]
  LC90: 71.45 µg/mL (≈ 196 µM)
  LC50: 49.3 µg/mL (≈ 135 µM)
Aeromonas hydrophila [4]
  zone of inhibition at 1 µg/mL: 19.6 mm
Staphylococcus aureus [5]
  zone of inhibition at 1 µg/mL: 12.6 mm

## CC(=O)c1ccc(OCc2nn3c(=O)c(C(C)(C)C)nnc3s2)cc1
Escherichia coli [1]
  zone of inhibition at 1 µg/mL: 22.7 mm
Anopheles stephensi [2]
  Ratio: 0.1
Anopheles stephensi [3]
  LC90: 135.9 µg/mL (≈ 379 µM)
  LC50: 86.6 µg/mL (≈ 242 µM)
Mus musculus
  MLD: 1820 mg/kg
Aeromonas hydrophila [4]
  zone of inhibition at 1 µg/mL: 19.3 mm
Staphylococcus aureus [5]
  zone of inhibition at 1 µg/mL: 18.7 mm
Bacillus subtilis [6]
  zone of inhibition at 1 µg/mL: 25.7 mm

## CC(C)(C)c1nnc2sc(COc3ccc(I)cc3)nn2c1=O
Anopheles stephensi [2]
  Ratio: 0.11
Anopheles stephensi [3]
  LC90: 124.77 µg/mL (≈ 282 µM)
  LC50: 77.5 µg/mL (≈ 175 µM)
Bacillus subtilis [6]
  zone of inhibition at 1 µg/mL: 11.9 mm

## CC(C)(C)c1nnc2sc(COc3cc(Cl)c(Cl)cc3Cl)nn2c1=O
Escherichia coli [1]
  zone of inhibition at 1 µg/mL: 16.5 mm
Anopheles stephensi [2]
  Ratio: 0.11
Anopheles stephensi [3]
  LC90: 115.05 µg/mL (≈ 274 µM)
  LC50: 81.6 µg/mL (≈ 194 µM)
Aeromonas hydrophila [4]
  zone of inhibition at 1 µg/mL: 17.5 mm
Staphylococcus aureus [5]
  zone of inhibition at 1 µg/mL: 22.4 mm
Bacillus subtilis [6]
  zone of inhibition at 1 µg/mL: 19.3 mm

## CC(C)(C)c1nnc2sc(COc3ccccc3Cl)nn2c1=O
Escherichia coli [1]
  zone of inhibition at 1 µg/mL: 19.5 mm
Anopheles stephensi [2]
  Ratio: 0.12
Anopheles stephensi [3]
  LC90: 113.57 µg/mL (≈ 324 µM)
  LC50: 72.8 µg/mL (≈ 208 µM)
Aeromonas hydrophila [4]
  zone of inhibition at 1 µg/mL: 16.5 mm
Staphylococcus aureus [5]
  zone of inhibition at 1 µg/mL: 16.6 mm
Bacillus subtilis [6]
  zone of inhibition at 1 µg/mL: 18.9 mm

## CC(C)(C)c1nnc2sc(C(C)(C)Oc3ccc(Cl)cc3)nn2c1=O
Escherichia coli [1]
  zone of inhibition at 1 µg/mL: 21.1 mm
Anopheles stephensi [2]
  Ratio: 0.15
Anopheles stephensi [3]
  LC90: 87.49 µg/mL (≈ 231 µM)
  LC50: 55.2 µg/mL (≈ 146 µM)
Mus musculus
  MLD: 2260 mg/kg
Aeromonas hydrophila [4]
  zone of inhibition at 1 µg/mL: 22.4 mm
Staphylococcus aureus [5]
  zone of inhibition at 1 µg/mL: 19.6 mm
Bacillus subtilis [6]
  zone of inhibition at 1 µg/mL: 18.4 mm

## CC(C)(C)c1nnc2sc(COc3ccccc3)nn2c1=O
Escherichia coli [1]
  zone of inhibition at 1 µg/mL: 10.9 mm
Anopheles stephensi [2]
  Ratio: 0.11
Anopheles stephensi [3]
  LC90: 120.98 µg/mL (≈ 382 µM)
  LC50: 79.2 µg/mL (≈ 250 µM)
Staphylococcus aureus [5]
  zone of inhibition at 1 µg/mL: 12.3 mm

## COc1ccccc1OCc1nn2c(=O)c(C(C)(C)C)nnc2s1
Escherichia coli [1]
  zone of inhibition at 1 µg/mL: 15.6 mm
Anopheles stephensi [2]
  Ratio: 0.34
Anopheles stephensi [3]
  LC90: 37.78 µg/mL (≈ 109 µM)
  LC50: 25.7 µg/mL (≈ 74.2 µM)
Aeromonas hydrophila [4]
  zone of inhibition at 1 µg/mL: 13.9 mm
Staphylococcus aureus [5]
  zone of inhibition at 1 µg/mL: 21.7 mm
Bacillus subtilis [6]
  zone of inhibition at 1 µg/mL: 19.2 mm

## CC(C)(C)c1nnc2sc(COc3ccc(O)cc3)nn2c1=O
Escherichia coli [1]
  zone of inhibition at 1 µg/mL: 14.3 mm
Anopheles stephensi [2]
  Ratio: 0.4
Anopheles stephensi [3]
  LC90: 32.11 µg/mL (≈ 96.6 µM)
  LC50: 21.7 µg/mL (≈ 65.3 µM)
Mus musculus
  MLD: 1360 mg/kg
Aeromonas hydrophila [4]
  zone of inhibition at 1 µg/mL: 10.5 mm
Staphylococcus aureus [5]
  zone of inhibition at 1 µg/mL: 11.7 mm

## CC(C)(C)c1nnc2sc(COc3ccccc3[N+](=O)[O-])nn2c1=O
Escherichia coli [1]
  zone of inhibition at 1 µg/mL: 11.7 mm
Anopheles stephensi [2]
  Ratio: 0.12
Anopheles stephensi [3]
  LC90: 105.04 µg/mL (≈ 291 µM)
  LC50: 70.5 µg/mL (≈ 195 µM)
Aeromonas hydrophila [4]
  zone of inhibition at 1 µg/mL: 9.6 mm
Staphylococcus aureus [5]
  zone of inhibition at 1 µg/mL: 19.8 mm
Bacillus subtilis [6]
  zone of inhibition at 1 µg/mL: 16.8 mm

## Cc1cccc(C)c1OCc1nn2c(=O)c(C(C)(C)C)nnc2s1
Escherichia coli [1]
  zone of inhibition at 1 µg/mL: 11.4 mm
Anopheles stephensi [2]
  Ratio: 0.11
Anopheles stephensi [3]
  LC90: 115.2 µg/mL (≈ 334 µM)
  LC50: 103 µg/mL (≈ 298 µM)
Aeromonas hydrophila [4]
  zone of inhibition at 1 µg/mL: 10.4 mm
Bacillus subtilis [6]
  zone of inhibition at 1 µg/mL: 9.8 mm

## Cc1cc(C)c(C)c(OCc2nn3c(=O)c(C(C)(C)C)nnc3s2)c1
Escherichia coli [1]
  zone of inhibition at 1 µg/mL: 18.9 mm
Anopheles stephensi [2]
  Ratio: 0.29
Anopheles stephensi [3]
  LC90: 45.05 µg/mL (≈ 126 µM)
  LC50: 39.8 µg/mL (≈ 111 µM)
Aeromonas hydrophila [4]
  zone of inhibition at 1 µg/mL: 15.6 mm
Staphylococcus aureus [5]
  zone of inhibition at 1 µg/mL: 17.6 mm
Bacillus subtilis [6]
  zone of inhibition at 1 µg/mL: 15.6 mm

## CC(C)(C)c1nnc2sc(COc3ccc(Cl)cc3Cl)nn2c1=O
Anopheles stephensi [2]
  Ratio: 0.18
Anopheles stephensi [3]
  LC90: 73.2 µg/mL (≈ 190 µM)
  LC50: 48.7 µg/mL (≈ 126 µM)
Aeromonas hydrophila [4]
  zone of inhibition at 1 µg/mL: 9.7 mm
Staphylococcus aureus [5]
  zone of inhibition at 1 µg/mL: 10.8 mm
Bacillus subtilis [6]
  zone of inhibition at 1 µg/mL: 12.9 mm

## CC(C)(C)c1nnc2sc(COc3ccc(Cl)cc3)nn2c1=O
Escherichia coli [1]
  zone of inhibition at 1 µg/mL: 13.9 mm
Anopheles stephensi [2]
  Ratio: 0.14
Anopheles stephensi [3]
  LC90: 90.45 µg/mL (≈ 258 µM)
  LC50: 61.3 µg/mL (≈ 175 µM)
Aeromonas hydrophila [4]
  zone of inhibition at 1 µg/mL: 12.5 mm
Bacillus subtilis [6]
  zone of inhibition at 1 µg/mL: 11.2 mm

## CCOC(=O)CC(SP(=S)(OC)OC)C(=O)OCC (configuration not stated) [MALATHION]
Anopheles stephensi [3]
  LC90: 12.01 µg/mL (≈ 36.4 µM)
  LC50: 8.7 µg/mL (≈ 26.3 µM)

## CN[C@@H]1[C@H](O[C@H]2[C@H](O[C@H]3[C@H](O)[C@@H](O)[C@H](N=C(N)N)[C@@H](O)[C@@H]3N=C(N)N)O[C@@H](C)[C@]2(O)C=O)O[C@@H](CO)[C@H](O)[C@H]1O [STREPTOMYCIN]
Staphylococcus aureus [7]
  zone of inhibition at 10 µg/disc: 31.5 mm
Aeromonas hydrophila [8]
  zone of inhibition at 10 µg/disc: 22.4 mm
Bacillus subtilis [9]
  zone of inhibition at 10 µg/disc: 33.6 mm
Escherichia coli [10]
  zone of inhibition at 10 µg/disc: 26.3 mm
